Legend:
[1] = molecular target: cGMP-dependent protein kinase (Eimeria tenella); assay: Inhibition of Eimeria tenella cGMP-dependent protein kinase assessed as inhibition of transfer of phosphate group by radiometric assay
Toxoplasma gondii = assay: Antiparasitic activity against Toxoplasma gondii in human foreskin fibroblast by beta-galactosidase assay; type: functional, organism-based
Procedure, shortened: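 Human foreskin fibroblasts grown to confluence, then infected with T. gondii strain stably expressing bacterial β-galactosidase; parasite growth allowed 5 days with test samples present. Chlorophenol red-β-D-galactopyranoside added, further 2–4 h incubation, absorbance read at 570 nm as measure of parasite viability. IC50 reported.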

For `CN1CCC(c2cc(-c3ccncc3)c(-c3ccc(F)cc3)[nH]2)CC1`, the IC50 [1] was less than 0.001 µM and the IC50 (Toxoplasma gondii) was 0.21 µM.
`COc1c(O)c(-c2ccccc2)cc(O)c1-c1ccccc1O` gave an IC50 [1] of 5.2 µM and an IC50 (Toxoplasma gondii) of 10.4 µM.
`COc1c(O)c(-c2ccccc2)cc(O)c1-c1cc(O)ccc1O` gave an IC50 [1] of 5.8 µM and an IC50 (Toxoplasma gondii) of 9.5 µM.
In the case of `COc1cc(-c2ccccc2)c(O)c(O)c1-c1ccccc1` [TERFEROL], the IC50 [1] is reported as 3.9 µM and the IC50 (Toxoplasma gondii) is reported as 26.8 µM.
